# The list is not random: actives were taken first. Their share in the collection is about 2%.
# TbHK1 inh: blocks Trypanosoma brucei hexokinase 1 activity; inhibition, % at 10 µM; recombinant TbHK1, G6PDH-coupled NADH A340; 0.11% of 220,000 active; AID 1430;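 active = inhibition of 50% or more in the single-dose primary screen; inactive = inhibition below 50%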
# Hep lipid drop: hepatic lipid droplet formation modulation | AML12 mouse hepatocytes, oleate lipid droplets, BODIPY imaging | inhibition, % at 6.5 µM | 0.4% of 240,000 active | AID 1656;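 active = lipid droplet intensity inhibited by at least 50%, with more than 500 cells counted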
#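 System: AML12 hepatocytes (mouse). Probe or stimulus: oleic acid at 100 µM to induce lipid droplet formation. Times: overnight treatment with compound plus oleate. Detection: Image-based BODIPY and DAPI two-channel analysis. Evaluation: percent inhibition of filter-corrected integrated lipid droplet intensity per well.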
# RBBP9 inhibitor: blocks human serine hydrolase RBBP9; recombinant RBBP9, FP-Rh probe fluorescence polarization; inhibition, % at 7.94 µM; 0.2% of 220,000 active;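 active = inhibition above the campaign mean of all tested compounds plus 3 SD, cut at about 14% in these data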;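 note: plate controls were DMSO wells with RBBP9 for no effect and wells lacking RBBP9 protein for full effect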
# Target sequence (O75884 whole entry, looked up): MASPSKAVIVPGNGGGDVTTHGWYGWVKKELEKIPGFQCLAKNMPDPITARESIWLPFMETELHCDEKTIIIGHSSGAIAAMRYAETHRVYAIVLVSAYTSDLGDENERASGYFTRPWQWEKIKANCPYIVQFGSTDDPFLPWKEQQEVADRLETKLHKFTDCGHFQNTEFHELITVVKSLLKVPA
#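 Test system: recombinant human RBBP9. Quantity: 2.5 µM RBBP9 dispensing solution, before mixing. Detection: FP readout at 525/598 nm. Reagent: Serine-hydrolase probe FP-Rh, 375 nM pre-mixing. Measure: % inhibition. Control set: DMSO-treated enzyme wells and wells lacking RBBP9. Buffer or medium: Tris-NaCl-Pluronic buffer, pH 8.0. Times: preincubation 30 min plus labeling 45 min at 25 °C.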
# TNF death inh: inhibitors of TNF-alpha induced necroptosis in Jurkat FADD-/- cells | activation (protection from cell death), % at 10 µM | AID 463075 | 0.068% of 220,000 active | Jurkat FADD-/- TNF necroptosis rescue, ATP luminescence, 24 h; 0 = TNF only, 100 = no-TNF cells;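 active = activation, meaning protection from cell death, of at least 50% relative to plate controls; inactive = activation below 50%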;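 note: necroptosis triggered by 40 ng/mL TNF-alpha added together with compound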
# M18AAP inhibitor: blocks P. falciparum M18 aspartyl aminopeptidase | recombinant PfM18AAP, H-Glu-NHMec fluorogenic cleavage | inhibition, % at 7.35 µM | 1.2% of 290,000 active;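 active = inhibition above the campaign mean inhibition over all tested compounds plus 3 SD, cut at about 28% in these data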;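 note: 0% = plate median of test compound wells and 100% = 2 mM ZnCl2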
# zVAD death inh: L929 zVAD cell death inhibition; L929 zVAD necroptosis rescue, ATP luminescence, 24 h; with zVAD 60 µM; viability rescue, % at 10 µM; 0.38% of 220,000 active; AID 1377;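 active = activation, scaled between plate controls, above about 75%, limit read from the data; inactive = activation under that limit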;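 note: 0% = zVAD with DMSO and 100% = DMSO alone without zVAD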
# Hep lipid conf: hepatic lipid droplet formation inhibition, confirmed. 65% of 870 active. AML12 mouse hepatocytes, BODIPY lipid droplet imaging; droplets induced with 100 µM oleic acid. shares compounds with Hep lipid drop. inhibition, % at 5.2 µM. AID 463183;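 active = inhibition of lipid droplet metric at least 50%, with more than 300 cells in each of four replicates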;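 note: plate controls were DMSO with oleic acid for no effect and 5 µM Triacsin-C for full effect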
# AML12 tox img: AML12 hepatocyte cytotoxicity (counter-screen). shares compounds with Hep lipid drop. AML12 mouse hepatocytes, DAPI nuclear morphology cytotoxicity imaging; stronger effect = higher value; cells fed 100 µM oleate overnight. z-score at 5 µM. 3% of 870 active. AID 463200; in the data active = z-score above about 6.3;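 note: compound exposure lasted overnight at 37 °C before fixation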
# AML12 tox conf: AML12 hepatocyte cytotoxicity, confirmed. AML12 mouse hepatocyte viability, ATP luminescence; cells loaded with 100 µM oleic acid. 530 tested, under 10 active. shares compounds with Hep lipid drop. cytotoxicity, % at 50 µM. AID 463219;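 active = cytotoxicity above 50% in each of four replicates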;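 note: compound exposure lasted overnight at 37 °C before the ATP read; 0% = DMSO-treated cells and 100% = wells with no cells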
# * marks the source's active call; other numbers are inactive results; . = no result shown; ! = not active in a repeat.
SMILES,TbHK1 inh,Hep lipid drop,RBBP9 inhibitor,TNF death inh,M18AAP inhibitor,zVAD death inh,Hep lipid conf,AML12 tox img,others
CC(C)C(O)(C#CCN1CCCCCC1)c1ccccc1 (stereo unspecified),-5,-7,-2,3,-7,-1,.,.,
CC1CCCN(C(=O)c2ccc3c(c2NCCO)C(=O)c2ccccc2C3=O)C1 (stereo unspecified),-15,54*,11,-5,0,0,105*,-0.19,AML12 tox conf=33
CCn1cc(C(=O)NCc2ccc(Cl)cc2)c(=O)c2cc(S(=O)(=O)N(C)C)ccc21,.,62*,.,.,-7,.,45,-0.85,AML12 tox conf=19
Cc1cc(C)n(-c2nc3c(c(=O)[nH]c(=O)n3C)n2CC(O)COc2ccc(Cl)cc2Cl)n1 (stereo unspecified),7,52*,11,-5,7,0,-16,0.69,
c1ccc2c(c1)N1CCCN=C1N2CCN1CCCCC1,4,-23,-5,1,-15,-1,.,.,
Cc1cccc(C(C(=O)NC2CCCC2)N(C(=O)c2csnn2)C2CCCC2)c1 (stereo unspecified),.,77*,.,.,-15,.,74*,-0.49,AML12 tox conf=12
CCN(Cc1ccccc1)C(=O)Cn1c(=O)n(CC(=O)N2CCCCC2)c(=O)c2sccc21,.,4,.,.,0,.,.,.,
Cc1ccc(S(=O)(=O)NCc2ccc(C(=O)NC3CC3)cc2)cc1,7,60*,-9,33,-2,.,63,0.074,AML12 tox conf=8
Cc1ccc(C)c(NC(=O)CN(C)C(=O)c2nn(C)c(=O)c3ccccc23)c1,-3,4,1,0,-8,5,.,.,
CCc1nc2ccccc2c(C(=O)OCC(=O)NCc2ccc3c(c2)OCO3)c1C,27,79*,-16,20,-10,0,92*,0.21,AML12 tox conf=13
Oc1c(N=Nc2ccc(F)cc2)ccc2ccccc12,.,71*,.,.,-2,.,96*,1,AML12 tox conf=64*
C=C(C)C(=O)Nc1cccc(C2=NOC3(C2)C[C@@H](C(N)=O)N(C(=O)c2cc([N+](=O)[O-])cc([N+](=O)[O-])c2C)C3)c1 (stereo partly specified),-6,-45,.,1,.,0,.,.,
CCCOc1ccc(/C=N/Nc2ccccc2[N+](=O)[O-])c(O)c1,-11,56*,-3,-4,-2,0,60,-0.73,
CCCOc1ccc(Cc2nc(N)nc(N)n2)cc1,34,.,-8,-1,-3,2,.,.,
Cc1ccccc1CN1CCN(c2nc3ccccc3s2)CC1,.,.,.,.,-10,.,.,.,
CCOc1ccc(-n2c(SCC(=O)Nc3ccc(CC)cc3)nc3n[nH]c(C)c3c2=N)cc1,-11,51*,-11,-1,0,2,3,-0.83,
O=C(CSc1nc2ccccc2n1CCc1ccccc1)N1CCOCC1,-9,35,-4,1,-2,-1,.,.,
COc1cc(/C=C2\SC(=Nc3ccccc3)NC2=O)cc(Cl)c1O,.,-8,.,.,13,.,.,.,
O=C(COc1cccc2ccccc12)NNC(=O)Nc1ccccc1,3,.,-4,-1,1,0,.,.,
CCC(C)(C)NC(=O)C(c1ccc(OC)cc1)N(CC1CCCO1)C(=O)CCC(=O)Nc1cc(C)on1 (stereo unspecified),-1,79*,0,1,4,0,91*,-0.48,AML12 tox conf=11
CCC(Oc1ccccc1)C(=O)NCCOC (stereo unspecified),39,-11,9,1,-12,0,.,.,
CCn1c(C)nc2cc(C(=O)NNC(=S)Nc3ccccc3OC)ccc21,-12,9,0,-3,3,0,.,.,
CCn1c(C)nc2cc(NC(=O)Nc3cccc(C(C)=O)c3)ccc21,.,0,.,.,-1,.,.,.,
CC(OC(=O)c1ccncc1)C(=O)Nc1cc(S(=O)(=O)N2CCCCC2)ccc1Cl (stereo unspecified),-10,19,3,1,-4,1,.,.,
CCCCN1C(=O)/C(=C/C=C2\Oc3ccccc3N2CC)SC1=S,-4,69*,1,1,2,10,113*,-0.5,AML12 tox conf=14
Cn1nc([N+](=O)[O-])nc1N1CCOCC1,-9,-10,2,-1,1,.,.,.,

# Screens: PubChem BioAssay, several laboratories
